Test system: U2OS
Assay: Multiplex assay against U2OS
Format: toxicity, cell-based
Conditions: human
How it was run: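 Live cells carried four stains from seeding: Hoechst33342, BioTracker Green Microtubule Cytoskeleton Dye, MitoTracker Red and Annexin V Alexa Fluor 680. They were imaged on a CQ1 microscope at 37°C and 5% CO2 after compound addition. Using CellPathfinder machine-learning gating, cells were split into Hoechst high-intensity objects or normal cells, normal cells into healthy, pyknosed or fragmented nuclei, and pyknosed cells into mitotic or apoptotic; tubulin, mitochondrial-mass and membrane-permeability phenotypes are per cents of healthy-nucleus cells.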

[1] = 12 h, 1 µM, compound concentration 1 uM, replicate 1
[2] = 12 h, 1 µM, compound concentration 1 uM, replicate 2
[3] = 12 h, 10 µM, compound concentration 10 uM, replicate 1
[4] = 12 h, 10 µM, compound concentration 10 uM, replicate 2
[5] = 24 h, 1 µM, compound concentration 1 uM, replicate 1
[6] = 24 h, 1 µM, compound concentration 1 uM, replicate 2
[7] = 24 h, 10 µM, compound concentration 10 uM, replicate 1

`Nc1nc2c(c(N3CCNCC3)n1)CCC1=C2[C@@H]2CCCC[C@@H]2O1` was tested, and the “Population Apoptotic (%)” value [1] was 34%, the “Population Fragmented Nuclei (%)” value [1] was 14% and the “Population Healthy Nuclei (%)” value [1] was 66%. For the same compound, the “Population Hoechst High Intensity Objects (%)” value [1] was 7%, the “Population Membrane Permeable-Phenotype (%)” value [1] was 4% and the “Population Mitochondria Different-Phenotype (%)” value [1] was 9%. For the same compound, the “Population Mitotic Cells (%)” value [1] was 65%, the “Population Normal (%)” value [1] was 92% and the “Population Tubulin-Different-Phenotype (%)” value [1] was 7%. For the same compound, the “Total Cell Count” value [1] was 167, the “Population Apoptotic (%)” value [2] was 0% and the “Population Fragmented Nuclei (%)” value [2] was 20%. The “Population Healthy Nuclei (%)” value [2] was 61%, the “Population Hoechst High Intensity Objects (%)” value [2] was 15% and the “Population Membrane Permeable-Phenotype (%)” value [2] was 8%. For the same compound, the “Population Mitochondria Different-Phenotype (%)” value [2] was 27%, the “Population Mitotic Cells (%)” value [2] was 100% and the “Population Normal (%)” value [2] was 84%. For the same compound, the “Population Pyknosed Nuclei (%)” value [2] was 18%, the “Population Tubulin-Different-Phenotype (%)” value [2] was 21% and the “Total Cell Count” value [2] was 71. The “Population Apoptotic (%)” value [3] was 26%, the “Population Fragmented Nuclei (%)” value [3] was 13% and the “Population Healthy Nuclei (%)” value [3] was 62%. For the same compound, the “Population Hoechst High Intensity Objects (%)” value [3] was 9%, the “Population Membrane Permeable-Phenotype (%)” value [3] was 11% and the “Population Mitochondria Different-Phenotype (%)” value [3] was 88%. For the same compound, the “Population Mitotic Cells (%)” value [3] was 73%, the “Population Normal (%)” value [3] was 90% and the “Population Pyknosed Nuclei (%)” value [3] was 24%. For the same compound, the “Population Tubulin-Different-Phenotype (%)” value [3] was 93%, the “Total Cell Count” value [3] was 135 and the “Population Apoptotic (%)” value [4] was 27%. The “Population Fragmented Nuclei (%)” value [4] was 9%, the “Population Healthy Nuclei (%)” value [4] was 68% and the “Population Hoechst High Intensity Objects (%)” value [4] was 3%. The “Population Membrane Permeable-Phenotype (%)” value [4] was 25%, the “Population Mitochondria Different-Phenotype (%)” value [4] was 87% and the “Population Mitotic Cells (%)” value [4] was 72%. For the same compound, the “Population Normal (%)” value [4] was 96%, the “Population Pyknosed Nuclei (%)” value [4] was 21% and the “Population Tubulin-Different-Phenotype (%)” value [4] was 92%. The “Total Cell Count” value [4] was 106, the “Population Apoptotic (%)” value [5] was 39% and the “Population Fragmented Nuclei (%)” value [5] was 15%. For the same compound, the “Population Healthy Nuclei (%)” value [5] was 65%, the “Population Hoechst High Intensity Objects (%)” value [5] was 4% and the “Population Membrane Permeable-Phenotype (%)” value [5] was 7%. The “Population Mitochondria Different-Phenotype (%)” value [5] was 4%, the “Population Mitotic Cells (%)” value [5] was 60% and the “Population Normal (%)” value [5] was 95%. For the same compound, the “Population Pyknosed Nuclei (%)” value [5] was 19%, the “Population Tubulin-Different-Phenotype (%)” value [5] was 3% and the “Total Cell Count” value [5] was 203. For the same compound, the “Population Apoptotic (%)” value [6] was 20%, the “Population Fragmented Nuclei (%)” value [6] was 22% and the “Population Healthy Nuclei (%)” value [6] was 57%. For the same compound, the “Population Hoechst High Intensity Objects (%)” value [6] was 8%, the “Population Membrane Permeable-Phenotype (%)” value [6] was 6% and the “Population Mitochondria Different-Phenotype (%)” value [6] was 20%. For the same compound, the “Population Mitotic Cells (%)” value [6] was 80%, the “Population Normal (%)” value [6] was 91% and the “Population Pyknosed Nuclei (%)” value [6] was 20%. For the same compound, the “Population Tubulin-Different-Phenotype (%)” value [6] was 16%, the “Total Cell Count” value [6] was 82 and the “Population Apoptotic (%)” value [7] was 40%. The “Population Fragmented Nuclei (%)” value [7] was 11%, the “Population Healthy Nuclei (%)” value [7] was 45% and the “Population Hoechst High Intensity Objects (%)” value [7] was 14%. The “Population Membrane Permeable-Phenotype (%)” value [7] was 16% and the “Population Mitochondria Different-Phenotype (%)” value [7] was 85%.

From ChEMBL document CHEMBL4689842, “EUbOPEN Chemogenomics Library wave 1” (2021)
